High-throughput results deposited in PubChem BioAssay by The Scripps Research Institute Molecular Screening Center.
Most compounds without a hit are left out; they make up all but 1.9% or so of the library.
LEDGF integ inh = blockers of LEDGF/p75-dependent integrase strand transfer – biochemical, TR-FRET, high throughput, primary screen. 0.64% of 370,000 active. inhibition, % at 3.7 µM. HIV-1 integrase (with human LEDGF/p75). AID 743269, 2014. TR-FRET IN-LEDGF/p75 DNA integration, Eu/Cy5;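 active = inhibition above the screen-wide mean plus 3 SD, cut at about 13% in these data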;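 also: signal is the Cy5 over europium emission ratio at 671 and 618 nm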
Rin1 Abl inh = inhibitors of Rin1-Abl protein binding, primary screen, biochemical, TR-FRET | AID 588664, 2011 | 0.4% of 360,000 active | inhibition, % at 7.35 µM; in the data active = inhibition above about 5%, passing the limit was not always enough
TDP2 inh = human TDP2 enzyme inhibitors, primary screen, biochemical, epi absorbance, recombinant enzyme; Tyrosyl-DNA phosphodiesterase 2 (Homo sapiens), O95551; T5PNP hydrolysis, p-nitrophenol absorbance 415 nm; inhibition, % at 12.8 µM; 0.34% of 370,000 active; AID 720702, 2013;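 active = inhibition above the mean of all tested compounds plus 3 SD, set per campaign, cut at about 25% in these data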
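System: recombinant human TDP2 / Amount: 120 nM TDP2 per well / Also added: 5 mM T5PNP chromogenic substrate / Doses: 12.8 µM single point, 1% DMSO / Incubation: 2 h at 37 °C / Detection: p-Nitrophenol epi absorbance / Evaluation: % inhibition relative to enzyme-containing and enzyme-free wells / Repeats: singlicate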
MBD2 inh = inhibitors of MBD2 binding to methylated DNA, primary screen, biochemical, TR-FRET, DNA-binding domain, human. Methyl-CpG-binding domain protein 2 (Homo sapiens), Q9UBB5. MBD2 binding to methylated oligonucleotide. inhibition, % at 4.4 µM. 0.31% of 370,000 active; in the data active = inhibition above about 13%
UHRF1 MBD2 ctr = UHRF1 methylated DNA binding inhibitors, primary screen, counter-screen for MBD2 inhibitor project, biochemical, TR-FRET, human UHRF1, single concentration. E3 ubiquitin-protein ligase UHRF1 (Homo sapiens), Q96T88. UHRF1 binding to methylated oligo. inhibition, % at 4.4 µM. 0.75% of 370,000 active. AID 687016, 2013;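 also: UHRF1 SRA domain binding a hemimethylated CpG hairpin DNA probe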
Target sequence (Q96T88 whole entry, looked up, the tested form may be a part): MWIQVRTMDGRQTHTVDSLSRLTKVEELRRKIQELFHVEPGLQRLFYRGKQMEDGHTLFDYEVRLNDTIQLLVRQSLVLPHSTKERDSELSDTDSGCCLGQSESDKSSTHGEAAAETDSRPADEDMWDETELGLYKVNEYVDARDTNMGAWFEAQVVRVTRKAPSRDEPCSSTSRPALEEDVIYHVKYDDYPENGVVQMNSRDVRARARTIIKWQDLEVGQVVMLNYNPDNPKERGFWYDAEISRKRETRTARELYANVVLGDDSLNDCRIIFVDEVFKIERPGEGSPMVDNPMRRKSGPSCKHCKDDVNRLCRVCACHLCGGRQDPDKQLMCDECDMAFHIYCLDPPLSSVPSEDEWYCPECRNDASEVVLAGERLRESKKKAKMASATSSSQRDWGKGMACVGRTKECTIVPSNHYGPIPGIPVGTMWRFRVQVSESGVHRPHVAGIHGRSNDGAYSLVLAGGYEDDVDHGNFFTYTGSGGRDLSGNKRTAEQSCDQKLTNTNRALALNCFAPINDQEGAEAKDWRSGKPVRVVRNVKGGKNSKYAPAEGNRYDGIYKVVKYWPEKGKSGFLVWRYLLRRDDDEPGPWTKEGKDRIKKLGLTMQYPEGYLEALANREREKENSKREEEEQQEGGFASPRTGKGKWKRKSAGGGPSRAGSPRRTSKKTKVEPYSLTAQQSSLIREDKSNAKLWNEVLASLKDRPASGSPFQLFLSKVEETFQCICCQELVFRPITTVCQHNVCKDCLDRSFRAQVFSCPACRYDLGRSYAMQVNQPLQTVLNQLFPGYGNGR
UHRF1 ctr MBD2 = UHRF1 methylated DNA binding inhibitors, counter-screen for MBD2 inhibitor project, biochemical, TR-FRET, human UHRF1; 25% of 1,000 active; inhibition, % at 4.4 µM; shares compounds with MBD2 inh; UHRF1 binding to methylated oligonucleotide;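 also: UHRF1 SRA domain binding a labeled hemimethylated CpG hairpin DNA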
MBD2 confirm = inhibitors of MBD2 binding to methylated DNA, confirmation, biochemical, TR-FRET, DNA-binding domain, human | shares compounds with MBD2 inh | TR-FRET MBD2-DBD binding to methylated oligonucleotide | inhibition, % at 4.4 µM | 26% of 1,000 active; in the data active = inhibition above about 14%
TDP2 confirm = human TDP2 enzyme inhibitors, retest, confirmation, biochemical, epi absorbance, recombinant enzyme | absorbance read-out | shares compounds with TDP2 inh | 22% of 1,100 active | inhibition, % at 12.8 µM; in the data active = inhibition above about 25%
IN multimer act = HIV-1 IN multimer formation enhancers, counter-screen for LEDGF/p75 integration inhibitor project, biochemical, TR-FRET | activation, % at 7.7 µM | shares compounds with LEDGF integ inh | 17% of 2,000 active | TR-FRET HIV-1 integrase multimerization; in the data active = activation above about 8.9%
TR-FRET interf = TR-FRET optical interference artefacts, confirmation, artefact control for LEDGF/p75-dependent integration inhibitor project, biochemical, HIV-1 IN multimerization. TR-FRET optical interference counterscreen. 2,000 tested, under 10 active. shares compounds with LEDGF integ inh. inhibition, % at 7.7 µM. AID 1053135, 2014;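 active = inhibition above the mean over all tested compounds plus 3 SD, which no compound reached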
IN-LEDGF confirm = inhibitors of HIV-1 IN-LEDGF/p75 DNA integration, confirmation, biochemical, TR-FRET; 36% of 2,000 active; shares compounds with LEDGF integ inh; TR-FRET LEDGF/p75-dependent HIV-1 integration; AID 1053136, 2014; inhibition, % at 3.7 µM; in the data active = inhibition above about 14%
Each line names hits and unclear results; the compound was inactive in the other large screens (follow-up assays come after a bar, where shown). Rule as the data show it, unless noted: active = inhibition above about 21%; inactive = the rest.

Cc1cc(/C=C2\SC(=O)NC2=O)c(C)n1-c1ccc(N(C)C)cc1	LEDGF integ inh 42, MBD2 inh 17, UHRF1 MBD2 ctr 39 | UHRF1 ctr MBD2 inactive | MBD2 confirm inactive | IN multimer act inactive | TR-FRET interf inactive | IN-LEDGF confirm inactive
CCN(CC)CCCNc1nc2ccccc2c2[nH]c3ccc(OC)cc3c12	LEDGF integ inh 19.2, MBD2 inh 91.5, UHRF1 MBD2 ctr 84.7 | UHRF1 ctr MBD2 95.5 | MBD2 confirm 109.0 | IN multimer act inactive | TR-FRET interf inactive | IN-LEDGF confirm 34.3
COc1ccc(Nc2nc3ccccc3nc2-n2nc(C)cc2C)cc1	none
O=C(CCCN1C(=O)/C(=C/c2ccco2)SC1=S)Nc1ccccc1C(=O)O	LEDGF integ inh 38.5, MBD2 inh 26.7, UHRF1 MBD2 ctr 81.7 | UHRF1 ctr MBD2 51.7 | MBD2 confirm 15.8 | IN multimer act 9.7 | TR-FRET interf inactive | IN-LEDGF confirm 26.5
CCOC(=O)[C@@]12CCCC3=C1N(CCC3)C(=O)[C@H]2CC(=O)NCc1cccc(C(F)(F)F)c1	none (no result: Rin1 Abl inh)
Cc1onc(-c2ccccc2Cl)c1C(=O)NC(=S)Nc1ccccc1F	none
N#C/C(=C\c1ccc(O)c(O)c1)C(=O)c1ccc(O)c(O)c1	LEDGF integ inh 91.1, MBD2 inh 19.2, UHRF1 MBD2 ctr 64.3 | UHRF1 ctr MBD2 67.0 | MBD2 confirm 29.4 | IN multimer act 20.0 | TR-FRET interf inactive | IN-LEDGF confirm 89.5
CCOC(=O)C1Nc2ccc(C(=O)O)cc2C2C=CCC12 (configuration not stated)	LEDGF integ inh 67, MBD2 inh 27, UHRF1 MBD2 ctr 72 | UHRF1 ctr MBD2 48 | MBD2 confirm inactive | IN multimer act 45 | TR-FRET interf inactive | IN-LEDGF confirm 60
Cc1cc(S(=O)(=O)NC2CCCCC2)ccc1OCC(=O)N1CCOCC1	none (no result: LEDGF integ inh, TDP2 inh, MBD2 inh, UHRF1 MBD2 ctr)
COc1ccccc1COC(=O)c1cccc(S(=O)(=O)N2CCCC2)c1	none
O=C(O)COc1ccc2c(c1)O/C(=C\c1ccco1)C2=O	LEDGF integ inh 41, MBD2 inh 15, UHRF1 MBD2 ctr 63 | UHRF1 ctr MBD2 42 | MBD2 confirm inactive | IN multimer act 27 | TR-FRET interf inactive | IN-LEDGF confirm 46
